Experimental data pooled from the literature.
Compare with care: the assays were run in different laboratories.
Organism: Human immunodeficiency virus 1
Read-out: viral replication

CC(C)CN(C[C@@H](O)[C@H](Cc1ccccc1)NC(=O)O[C@H]1CO[C@H]2OCC[C@H]21)S(=O)(=O)c1ccc(B(O)O)cc1
IC50 (MT4): 48.9 nM

COc1ccccc1NC(=O)c1ccccc1Cl
IC50 (MT4): > 50000 nM

CC(C)CN(C[C@@H](O)[C@H](Cc1ccccc1)NC(=O)O[C@H]1CCO[C@H]2OCC[C@H]21)S(=O)(=O)c1ccc(B(O)O)cc1
IC50 (inhibitor; MT2): 120 nM

Cc1cn([C@H]2C[C@H](N=[N+]=[N-])[C@@H](CO)O2)c(=O)[nH]c1=O
IC90 (human PBMC; clinical isolate): > 1000 nM

Cc1c(O)cccc1C(=O)N[C@@H](CSc1ccccc1)[C@H](O)CN1C[C@H]2CCCC[C@H]2C[C@H]1C(=O)NC(C)(C)C
IC50 (human PBMC): 12 nM

CSCC[C@H](NC(C)=O)C(=O)N[C@@H](CC(C)C)C(=O)N[C@@H](CCCNC(=N)N)C(=O)N[C@@H](Cc1c[nH]c2ccccc12)C(=O)N[C@@H](CO)C(=O)N[C@@H](CCCNC(=N)N)C(=O)N[C@@H](CCCCN)C(=O)N[C@@H](CC(C)C)C(=O)N1CCC[C@H]1C(=O)N[C@@H](CS)C(=O)N[C@H](C(=O)N[C@@H](CO)C(=O)O)C(C)C
IC50 (inhibitor; TZM-bl): > 10000 nM

Cc1cccc(C)c1OCC(=O)N[C@@H](Cc1ccccc1)[C@@H](O)C[C@H](Cc1ccccc1)NC(=O)[C@H](C(C)C)N1CCCNC1=O
IC50 (MT4): 13 nM

CC(C)c1nc(CN(C)C(=O)N[C@H](C(=O)N[C@@H](Cc2ccccc2)C[C@H](O)[C@H](Cc2ccccc2)NC(=O)OCc2cncs2)C(C)C)cs1
IC90 (inhibitor; human PBMC; clinical isolate): 92.3 nM

C[C@@H](O[C@H]1OCCN(Cc2n[nH]c(=O)[nH]2)[C@H]1c1ccc(F)cc1)c1cc(C(F)(F)F)cc(C(F)(F)F)c1
IC50 (inhibitor; human PBMC; clinical isolate): 6370 nM

CC(C)CN(C[C@@H](O)[C@H](Cc1ccccc1)NC(=O)O[C@H]1CO[C@H]2OCC[C@H]21)S(=O)(=O)c1ccc(N)cc1
IC50 (MT2): 3.3 nM

CC(C)CN(C[C@@H](O)[C@H](Cc1ccccc1)NC(=O)O[C@H]1CCO[C@H]2OCC[C@H]21)S(=O)(=O)c1ccc(C(=O)O)cc1
IC50 (inhibitor; MT2): > 1000 nM

CC(C)Nc1cccnc1N1CCN(C(=O)c2cc3cc(NS(C)(=O)=O)ccc3[nH]2)CC1
IC50 (inhibitor; human PBMC; clinical isolate): 30.6 nM
